Test [1] in a line: reducers of endogenous Her2 protein level, primary screen, SKBR3 breast tumor cells, AlphaScreen, ATP viability (AID 461;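 active means Her2 level under about 52% in both replicate screens, with viability over 70% of control, limit read from the data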;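 on Her2 level: lower value means less Her2 protein in the cells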;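 on viability: percent of carrier control wells set as 100% viability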). As to conditions: 18-24 h, measured here: SKBR3 viability, ATP luminescence, at 10 µM. On the technique in general: In Alpha technology, singlet oxygen from a donor bead excites a nearby acceptor bead.
Test [2] has as its target Receptor tyrosine-protein kinase erbB-2 (Homo sapiens) (UniProt P04626). The test is described as above. The settings on record: 18-24 h, at 10 µM, stronger effect = lower value.
Test [3] in a line: SK-BR-3 cell growth inhibitors, pilot screen, 24 h, human (AID 572;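 active means viability at or below 10% of carrier control in both of two separate runs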;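 further: compound exposure lasted between 18 and 24 h rather than exactly 24 h; 100% = carrier-treated control wells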). The settings on record: SK-BR-3 viability, CellTiter-Glo luminescence, at 10 µM, stronger effect = lower value. In general terms: ATP-based viability assays read luminescence as a measure of living cells.
Test [4] in a line: HUVEC growth inhibition – cell-based, human, primary screen (AID 575).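 Further: 100% = median of untreated cell wells with 0.1% DMSO on each plate.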 The settings on record: HUVEC proliferation, CellTiter-Glo luminescence, 72 h; at 10 µM; stronger effect = lower value. The method in brief:
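Material: primary human umbilical vein endothelial cells / Schedule: 72 h exposure, 37 °C, 5% CO2, 30 min RT equilibration / Signal: ATP-based CellTiter-Glo luminescent read / Read-out basis: percent of median DMSO-control luminescence / Control set: 32 DMSO-only cell-control wells (high), 32 MePR drug-control wells (low) per plate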

Test [5] can be described thus: growth inhibitors of H69AR lung tumor, primary screen, human, duplicate replicates (AID 580;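 active means viability at or under a set limit in both replicates, limit being median viability minus 3 SD, cut at about 48% in these data, passing the limit was not always enough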;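 further: 100% = mean luminescence of untreated wells and 0% = no signal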). As to conditions: H69AR lung tumor cells viability, ATP luminescence, 72 h; at 10 µM; stronger effect = lower value.
Test [6] in a line: reversal of MRP1-mediated doxorubicin resistance, pilot screen, H69AR cells, doxorubicin co-treatment (AID 601;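 active means viability loss from added drug above about 55%, and viability with drug at most 40%, in both replicates, limit read from the data, passing the limit was not always enough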). The settings on record: CellTiter-Glo, 72 h, at 10 µM; for differential viability (reversal): stronger effect = higher value.
Setting [7] is: H69AR cells + 2 uM doxorubicin, measured here: viability with 2 uM doxorubicin, stronger effect = lower value.
Setting [8] is: H69AR cells, compound alone cytotoxicity.

Activity calls are given as the source filed them.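 How the source made its calls, unless noted: active means viability at or below 30% in both replicate assays; inconclusive means viability at or below 30% in just one of the two assays; inactive means the rest.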

Chain of Receptor tyrosine-protein kinase erbB-2 (Homo sapiens) (P04626 whole entry, looked up): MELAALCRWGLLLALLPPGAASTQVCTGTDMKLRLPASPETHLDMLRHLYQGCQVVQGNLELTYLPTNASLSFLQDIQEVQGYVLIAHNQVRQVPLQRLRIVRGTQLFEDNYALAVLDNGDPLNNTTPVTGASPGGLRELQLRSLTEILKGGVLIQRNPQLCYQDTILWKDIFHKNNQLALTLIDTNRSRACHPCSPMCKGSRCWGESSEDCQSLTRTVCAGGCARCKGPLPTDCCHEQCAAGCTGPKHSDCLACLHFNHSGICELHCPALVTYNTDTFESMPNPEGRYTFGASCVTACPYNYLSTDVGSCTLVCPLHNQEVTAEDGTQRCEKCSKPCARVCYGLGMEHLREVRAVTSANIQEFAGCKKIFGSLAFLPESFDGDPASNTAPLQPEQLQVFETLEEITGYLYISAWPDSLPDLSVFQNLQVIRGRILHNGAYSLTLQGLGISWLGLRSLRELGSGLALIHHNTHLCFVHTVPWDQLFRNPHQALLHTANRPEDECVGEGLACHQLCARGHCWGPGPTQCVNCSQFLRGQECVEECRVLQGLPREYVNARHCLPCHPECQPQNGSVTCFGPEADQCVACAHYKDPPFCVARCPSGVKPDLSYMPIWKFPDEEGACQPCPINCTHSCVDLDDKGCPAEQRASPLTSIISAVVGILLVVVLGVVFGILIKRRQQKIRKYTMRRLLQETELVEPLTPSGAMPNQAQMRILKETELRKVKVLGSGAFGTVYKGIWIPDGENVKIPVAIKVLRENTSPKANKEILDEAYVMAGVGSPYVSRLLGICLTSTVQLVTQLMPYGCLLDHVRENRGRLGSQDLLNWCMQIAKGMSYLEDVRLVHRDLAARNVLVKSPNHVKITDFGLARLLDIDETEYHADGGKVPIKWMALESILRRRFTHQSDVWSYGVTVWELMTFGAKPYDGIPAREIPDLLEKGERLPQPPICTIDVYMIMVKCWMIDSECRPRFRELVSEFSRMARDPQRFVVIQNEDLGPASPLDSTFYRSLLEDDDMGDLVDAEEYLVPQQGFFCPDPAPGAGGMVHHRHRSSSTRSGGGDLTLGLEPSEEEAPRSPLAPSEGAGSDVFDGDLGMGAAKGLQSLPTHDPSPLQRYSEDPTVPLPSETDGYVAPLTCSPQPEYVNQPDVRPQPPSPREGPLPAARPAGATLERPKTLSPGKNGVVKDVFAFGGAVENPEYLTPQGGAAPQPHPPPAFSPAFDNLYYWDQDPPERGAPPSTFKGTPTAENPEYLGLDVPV

As for `NS(=O)(=O)c1cc2c(cc1C(F)(F)F)NC(Cc1ccccc1)NS2(=O)=O` (stereo not drawn), the viability was 106% in test [1]; 106% (inactive) in test [3]; 83.9% (inactive) in test [4]; 88.9% (inactive) in test [5]; 94.3% in test [6] (setting [7]); 88.9% in test [6] (setting [8]). The Her2 level in test [2] was 114% (inactive). Moreover, the differential viability (reversal) in test [6] (H69AR cells + 2 uM doxorubicin) was -5.48% (inactive).

With `C[C@]12C=CC(=O)C=C1CC[C@H]1[C@@H]3C[C@@H](O)[C@](O)(C(=O)CO)[C@@]3(C)C[C@H](O)[C@@]12F`, the viability is 94% in test [1]; 94% (inactive) in test [3]; 101% (inactive) in test [4]; 106% (inactive) in test [5]; 109% in test [6] (setting [7]); 106% in test [6] (setting [8]). Moreover, the Her2 level in test [2] is 110% (inactive). For the same molecule, in test [6] (H69AR cells + 2 uM doxorubicin), the differential viability (reversal) was -2.81% (inactive).

For the molecule `CC[N+](C)(CC)CCOC(=O)C(O)(c1ccccc1)C1CCCCC1` (stereo not drawn), the viability is 91.5% in test [1]; 91.5% (inactive) in test [3]; 98.9% (inactive) in test [4]; 110% (inactive) in test [5]; 97% in test [6] (setting [7]); 110% in test [6] (setting [8]). In test [2], the Her2 level is 97.5% (inactive). In addition, the differential viability (reversal) in test [6] (H69AR cells + 2 uM doxorubicin) is 12.8% (inactive).

Turning to `C[C@]12C[C@H](O)[C@H]3[C@@H](CCC4=CC(=O)CC[C@@]43C)[C@@H]1CC[C@@H]2C(=O)CO`, the viability in test [1] is 106%; in test [3], 106% (inactive); in test [4], 105% (inactive); in test [5], 88.3% (inactive); in test [6] (setting [7]), 94.3%; in test [6] (setting [8]) it was 88.3%. In test [2], the Her2 level is 104% (inactive). For the same molecule, in test [6] (H69AR cells + 2 uM doxorubicin), the differential viability (reversal) is -5.99% (inactive).

For `CN(C(=O)C(Cl)Cl)c1ccc(OC(=O)c2ccco2)cc1`, the viability was 130% in test [1]; 130% (inactive) in test [3]; 86.3% (inactive) in test [4]; 96.6% (inactive) in test [5]; 91.5% in test [6] (setting [7]); 96.6% in test [6] (setting [8]). Moreover, in test [2], the Her2 level was 88% (inactive). The differential viability (reversal) in test [6] (H69AR cells + 2 uM doxorubicin) was 5.13% (inactive).

Consider `COc1ccc(C2CNC(=O)C2)cc1OC1CCCC1` (stereo not drawn), for which the viability in test [1] is 115%; in test [3] it was 115% (inactive); in test [4], 114% (inactive); in test [5] it was 109% (inactive); in test [6] (setting [7]) it was 90.6%; in test [6] (setting [8]), 109%. Further, in test [2], the Her2 level was 121% (inactive). Moreover, in test [6] (H69AR cells + 2 uM doxorubicin), the differential viability (reversal) is 18.8% (inactive).

In the case of `CC(C[N+](C)(C)C)OC(N)=O` (stereo not drawn), the viability in test [1] is 101%; in test [3] it was 101% (inactive); in test [4] it was 97.5% (inactive); in test [5], 99.4% (inactive); in test [6] (setting [7]), 98.3%; in test [6] (setting [8]), 99.4%. Besides, in test [2], the Her2 level is 114% (inactive). The differential viability (reversal) in test [6] (H69AR cells + 2 uM doxorubicin) was 1.13% (inactive).

Consider `CC1CCc2cc(F)cc3c(=O)c(C(=O)O)cn1c23` (stereo not drawn), for which the viability is 104% in test [1]; 104% (inactive) in test [3]; 98.5% (inactive) in test [4]; 104% (inactive) in test [5]; 99.2% in test [6] (setting [7]); 104% in test [6] (setting [8]). In addition, the Her2 level in test [2] is 100% (inactive). Besides, in test [6] (H69AR cells + 2 uM doxorubicin), the differential viability (reversal) is 4.35% (inactive).

With `O=C(O)CCCCCCC1C(=O)NC(=O)N1CCC(O)C1CCCCC1` (stereo not drawn), the viability in test [1] is 108%; in test [3] it was 108% (inactive); in test [4], 79.8% (inactive); in test [5], 99.3% (inactive); in test [6] (setting [7]) it was 104%; in test [6] (setting [8]), 99.3%. Besides, in test [2], the Her2 level was 108% (inactive). For the same molecule, the differential viability (reversal) in test [6] (H69AR cells + 2 uM doxorubicin) is -4.75% (inactive).

For `COC(=O)[C@@H](N)Cc1ccc(O)cc1`, the viability in test [1] was 106%; in test [3] it was 106% (inactive); in test [4], 82.9% (inactive); in test [5] it was 109% (inactive); in test [6] (setting [7]) it was 93.8%; in test [6] (setting [8]), 109%. Further, the Her2 level in test [2] is 108% (inactive). In addition, the differential viability (reversal) in test [6] (H69AR cells + 2 uM doxorubicin) was 15.7% (inactive).

Regarding `CCC1(c2ccccc2)C(=O)NCNC1=O`, the viability in test [1] was 96.5%; in test [3], 96.5% (inactive); in test [4] it was 116% (inactive); in test [5] it was 102% (inactive); in test [6] (setting [7]), 85.7%; in test [6] (setting [8]), 102%. For the same molecule, the Her2 level in test [2] is 102% (inactive). Also, in test [6] (H69AR cells + 2 uM doxorubicin), the differential viability (reversal) was 16.5% (inactive).

As usually defined, the viability is a read-out of living cells in per cent, often relative to untreated cells.

Source of the values: PubChem BioAssay.
